Measurements taken from ChEMBL document CHEMBL1649124, “Genetic variability among ampC genes from acinetobacter genomic species 3” (Antimicrob Agents Chemother, 2009).
Converted amounts (≈) assume the structure as drawn.

Assays:
[1] = system: Acinetobacter pittii; assay: Antibacterial activity against Acinetobacter genomosp. 3 isolate 52 by Etest method; format: functional
Procedure, shortened: (§1)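 MICs for AG3 clinical isolates were read by Etest following the manufacturer's instructions. Isolates were stored at –80°C in 10% Brucella glycerol broth before testing.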

[2] = system: Escherichia coli; assay: Antibacterial activity against Escherichia coli DH5alpha carrying ampC gene of Acinetobacter genomosp. 3 isolate 103 by Etest method; format: functional
Procedure, shortened: (§2)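 E. coli DH5α expressing the AG3 isolate ampC gene, PCR-amplified (high-fidelity system, 28 cycles) and cloned into BamHI/HindIII sites of pBGS18 (kanamycin marker) under the CTX-M-14 β-lactamase promoter. Grown at 37°C in LB, with kanamycin 50 µg/ml when needed. β-Lactam MICs determined by Etest per the manufacturer's instructions.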

[3] = system: Acinetobacter pittii; assay: Antibacterial activity against Acinetobacter genomosp. 3 isolate 20 by Etest method; format: functional; procedure, shortened: as §1
[4] = system: Acinetobacter pittii; assay: Antibacterial activity against Acinetobacter genomosp. 3 isolate 103 by Etest method; format: functional; procedure, shortened: as §1
[5] = system: Escherichia coli; assay: Antibacterial activity against Escherichia coli DH5alpha carrying ampC gene of Acinetobacter genomosp. 3 isolate 14 by Etest method; format: functional; procedure, shortened: as §2
[6] = system: Acinetobacter pittii; assay: Antibacterial activity against Acinetobacter genomosp. 3 isolate 14 by Etest method; format: functional; procedure, shortened: as §1
[7] = system: Acinetobacter pittii; assay: Antibacterial activity against Acinetobacter genomosp. 3 isolate 67 by Etest method; format: functional; procedure, shortened: as §1
[8] = system: Escherichia coli; assay: Antibacterial activity against Escherichia coli DH5alpha carrying ampC gene of Acinetobacter genomosp. 3 isolate 109 by Etest method; format: functional; procedure, shortened: as §2
[9] = system: Escherichia coli; assay: Antibacterial activity against Escherichia coli DH5alpha carrying ampC gene of Acinetobacter genomosp. 3 isolate 20 by Etest method; format: functional; procedure, shortened: as §2
[10] = system: Acinetobacter pittii; assay: Antibacterial activity against Acinetobacter genomosp. 3 isolate 243 by Etest method; format: functional; procedure, shortened: as §1
[11] = system: Escherichia coli; assay: Antibacterial activity against Escherichia coli DH5alpha carrying ampC gene of Acinetobacter genomosp. 3 isolate 69 by Etest method; format: functional; procedure, shortened: as §2
[12] = system: Acinetobacter pittii; assay: Antibacterial activity against Acinetobacter genomosp. 3 isolate 195 by Etest method; format: functional; procedure, shortened: as §1
[13] = system: Escherichia coli; assay: Antibacterial activity against Escherichia coli DH5alpha carrying ampC gene of Acinetobacter genomosp. 3 isolate 56 by Etest method; format: functional; procedure, shortened: as §2
[14] = system: Acinetobacter pittii; assay: Antibacterial activity against Acinetobacter genomosp. 3 isolate 69 by Etest method; format: functional; procedure, shortened: as §1
[15] = system: Acinetobacter pittii; assay: Antibacterial activity against Acinetobacter genomosp. 3 isolate 65 by Etest method; format: functional; procedure, shortened: as §1
[16] = system: Escherichia coli; assay: Antibacterial activity against Escherichia coli DH5alpha carrying ampC gene of Acinetobacter genomosp. 3 isolate 65 by Etest method; format: functional; procedure, shortened: as §2
[17] = system: Escherichia coli; assay: Antibacterial activity against Escherichia coli DH5alpha by Etest method; format: functional
Procedure, shortened: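 E. coli DH5α host strain, grown at 37°C in LB medium. MICs of β-lactams determined by Etest following the manufacturer's instructions.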

[18] = system: Acinetobacter pittii; assay: Antibacterial activity against Acinetobacter genomosp. 3 isolate 60 by Etest method; format: functional; procedure, shortened: as §1
[19] = system: Acinetobacter pittii; assay: Antibacterial activity against Acinetobacter genomosp. 3 isolate 109 by Etest method; format: functional; procedure, shortened: as §1
[20] = system: Acinetobacter pittii; assay: Antibacterial activity against Acinetobacter genomosp. 3 isolate 56 by Etest method; format: functional; procedure, shortened: as §1
[21] = system: Acinetobacter pittii; assay: Antibacterial activity against Acinetobacter genomosp. 3 isolate 90 by Etest method; format: functional; procedure, shortened: as §1
[22] = system: Escherichia coli; assay: Antibacterial activity against Escherichia coli DH5alpha carrying ampC gene of Acinetobacter genomosp. 3 isolate 195 by Etest method; format: functional; procedure, shortened: as §2
[23] = system: Acinetobacter pittii; assay: Antibacterial activity against Acinetobacter genomosp. 3 isolate 21 by Etest method; format: functional; procedure, shortened: as §1
[24] = system: Acinetobacter pittii; assay: Antibacterial activity against Acinetobacter genomosp. 3 isolate 128 by Etest method; format: functional; procedure, shortened: as §1
[25] = system: CC(=O)OCC1=C(C(=O)O)N2C(=O)[C@@H](NC(=O)Cc3cccs3)[C@H]2SC1; assay: (§3) Ratio of Kcat to Km for Acinetobacter genomosp. 3 isolate 195 ADC-18; conditions: Acinetobacter pittii
Procedure, shortened: (§4)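 AmpC genes from AG3 clinical isolates were cloned into pGEX-6P-1 and expressed as GST fusions. The mature enzyme was purified free of GST, giving a 43 kDa SDS-PAGE band of 95% purity. Kinetics were read spectrophotometrically at 25°C in PBS with 20 mg/liter BSA, three repeats. For poor substrates, Km was taken as Ki in competitive assays with Centa as reporter substrate. Vmax came from the Michaelis-Menten equation at six times Km antibiotic.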

[26] = system: CO[C@@]1(NC(=O)Cc2cccs2)C(=O)N2C(C(=O)O)=C(COC(N)=O)CS[C@@H]21; assay: as §3; conditions: Acinetobacter pittii; procedure, shortened: as §4
[27] = system: CO/N=C(\C(=O)N[C@@H]1C(=O)N2C(C(=O)O)=C(COC(N)=O)CS[C@H]12)c1ccco1; assay: as §3; conditions: Acinetobacter pittii; procedure, shortened: as §4
[28] = system: CC(C)(O/N=C(\C(=O)N[C@@H]1C(=O)N2C(C(=O)[O-])=C(C[n+]3ccccc3)CS[C@H]12)c1csc(N)n1)C(=O)O; assay: (§5) Activity of Acinetobacter genomosp. 3 isolate 195 ADC-18; conditions: Acinetobacter pittii; procedure, shortened: as §4
[29] = system: CC(=O)OCC1=C(C(=O)O)N2C(=O)[C@@H](NC(=O)Cc3cccs3)[C@H]2SC1; assay: as §5; conditions: Acinetobacter pittii; procedure, shortened: as §4
[30] = system: CO[C@@]1(NC(=O)Cc2cccs2)C(=O)N2C(C(=O)O)=C(COC(N)=O)CS[C@@H]21; assay: as §5; conditions: Acinetobacter pittii; procedure, shortened: as §4
[31] = system: CO/N=C(\C(=O)N[C@@H]1C(=O)N2C(C(=O)O)=C(COC(N)=O)CS[C@H]12)c1ccco1; assay: as §5; conditions: Acinetobacter pittii; procedure, shortened: as §4
[32] = system: C[C@H]1[C@H](NC(=O)/C(=N\OC(C)(C)C(=O)O)c2csc(N)n2)C(=O)N1S(=O)(=O)O; assay: (§6) Activity of Acinetobacter genomosp. 3 isolate 65 ADC-14; conditions: Acinetobacter pittii; procedure, shortened: as §4
[33] = system: CC(C)(O/N=C(\C(=O)N[C@@H]1C(=O)N2C(C(=O)[O-])=C(C[n+]3ccccc3)CS[C@H]12)c1csc(N)n1)C(=O)O; assay: as §6; conditions: Acinetobacter pittii; procedure, shortened: as §4
[34] = system: CC(=O)OCC1=C(C(=O)O)N2C(=O)[C@@H](NC(=O)Cc3cccs3)[C@H]2SC1; assay: as §6; conditions: Acinetobacter pittii; procedure, shortened: as §4
[35] = system: CO[C@@]1(NC(=O)Cc2cccs2)C(=O)N2C(C(=O)O)=C(COC(N)=O)CS[C@@H]21; assay: as §6; conditions: Acinetobacter pittii; procedure, shortened: as §4
[36] = system: CO/N=C(\C(=O)N[C@@H]1C(=O)N2C(C(=O)O)=C(COC(N)=O)CS[C@H]12)c1ccco1; assay: as §6; conditions: Acinetobacter pittii; procedure, shortened: as §4
[37] = system: CO/N=C(\C(=O)N[C@@H]1C(=O)N2C(C(=O)O)=C(COC(C)=O)CS[C@H]12)c1csc(N)n1; assay: as §6; conditions: Acinetobacter pittii; procedure, shortened: as §4
[38] = system: CC(C)(O/N=C(\C(=O)N[C@@H]1C(=O)N2C(C(=O)[O-])=C(C[n+]3ccccc3)CS[C@H]12)c1csc(N)n1)C(=O)O; assay: (§7) Ratio of Kcat to Km for Acinetobacter genomosp. 3 isolate 65 ADC-14; conditions: Acinetobacter pittii; procedure, shortened: as §4
[39] = system: CC(=O)OCC1=C(C(=O)O)N2C(=O)[C@@H](NC(=O)Cc3cccs3)[C@H]2SC1; assay: as §7; conditions: Acinetobacter pittii; procedure, shortened: as §4
[40] = system: CO[C@@]1(NC(=O)Cc2cccs2)C(=O)N2C(C(=O)O)=C(COC(N)=O)CS[C@@H]21; assay: as §7; conditions: Acinetobacter pittii; procedure, shortened: as §4
[41] = system: CO/N=C(\C(=O)N[C@@H]1C(=O)N2C(C(=O)O)=C(COC(N)=O)CS[C@H]12)c1ccco1; assay: as §7; conditions: Acinetobacter pittii; procedure, shortened: as §4
[42] = system: CO/N=C(\C(=O)N[C@@H]1C(=O)N2C(C(=O)O)=C(COC(C)=O)CS[C@H]12)c1csc(N)n1; assay: as §7; conditions: Acinetobacter pittii; procedure, shortened: as §4

Row | Compound | MIC [1] | MIC [2] | MIC [3] | MIC [4] | MIC [5] | MIC [6] | MIC [7] | MIC [8] | MIC [9] | MIC [10] | MIC [11] | MIC [12] | MIC [13] | MIC [14] | MIC [15] | MIC [16] | MIC [17] | MIC [18] | MIC [19] | MIC [20] | other results
1 | CO[C@@]1(NC(=O)Cc2cccs2)C(=O)N2C(C(=O)O)=C(COC(N)=O)CS[C@@H]21 [CEFOXITIN] | > 256 µg/mL | 32 µg/mL (≈ 74.9 µM) | > 256 µg/mL | 192 µg/mL (≈ 449 µM) | 32 µg/mL (≈ 74.9 µM) | > 256 µg/mL | > 256 µg/mL | 24 µg/mL (≈ 56.1 µM) | 32 µg/mL (≈ 74.9 µM) | 48 µg/mL (≈ 112 µM) | 16 µg/mL (≈ 37.4 µM) | > 256 µg/mL | 16 µg/mL (≈ 37.4 µM) | > 256 µg/mL | 128 µg/mL (≈ 299 µM) | 3 µg/mL (≈ 7.02 µM) | 2 µg/mL (≈ 4.68 µM) | > 256 µg/mL | > 256 µg/mL | 64 µg/mL (≈ 150 µM) | MIC [21]: 128 µg/mL (≈ 299 µM); MIC [22]: 24 µg/mL (≈ 56.1 µM); MIC [23]: > 256 µg/mL; MIC [24]: 128 µg/mL (≈ 299 µM)
2 | ADC-18 protein (Acinetobacter genomosp. 3) (from UniProt Q0VTS0) |  |  |  |  |  |  |  |  |  |  |  |  |  |  |  |  |  |  |  |  | kcat/Km [25]: 9.57e+06 M⁻¹ s⁻¹; kcat/Km [26]: 1.99e+06 M⁻¹ s⁻¹; kcat/Km [27]: 1.79e+06 M⁻¹ s⁻¹; Km [28]: 84 µM; kcat [28]: 0.02 s⁻¹; Km [29]: 148 µM; kcat [29]: 1420 s⁻¹; Km [30]: 0.13 µM; kcat [30]: 0.27 s⁻¹; Km [31]: 0.27 µM; kcat [31]: 0.48 s⁻¹
3 | ADC-14 protein (Acinetobacter genomosp. 3) (from UniProt Q0VTR6) |  |  |  |  |  |  |  |  |  |  |  |  |  |  |  |  |  |  |  |  | Km [32]: 6.01 µM; Km [33]: 26.1 µM; kcat [33]: 0.01 s⁻¹; Km [34]: 6.73 µM; kcat [34]: 56.5 s⁻¹; Km [35]: 0.02 µM; kcat [35]: 0.02 s⁻¹; Km [36]: 0.02 µM; kcat [36]: 0.01 s⁻¹; Km [37]: 0.08 µM; kcat [37]: 0.004 s⁻¹; kcat/Km [38]: 380 M⁻¹ s⁻¹; kcat/Km [39]: 8.4e+06 M⁻¹ s⁻¹; kcat/Km [40]: 941000 M⁻¹ s⁻¹; kcat/Km [41]: 529000 M⁻¹ s⁻¹; kcat/Km [42]: 48200 M⁻¹ s⁻¹
4 | CCN1CCN(C(=O)N[C@@H](C(=O)N[C@@H]2C(=O)N3[C@@H]2SC(C)(C)[C@@H]3C(=O)O)c2ccccc2)C(=O)C1=O [PIPERACILLIN] | 12 µg/mL (≈ 23.2 µM) | 4 µg/mL (≈ 7.73 µM) | 24 µg/mL (≈ 46.4 µM) | 24 µg/mL (≈ 46.4 µM) | 4 µg/mL (≈ 7.73 µM) | 16 µg/mL (≈ 30.9 µM) | 16 µg/mL (≈ 30.9 µM) | 4 µg/mL (≈ 7.73 µM) | 4 µg/mL (≈ 7.73 µM) | 32 µg/mL (≈ 61.8 µM) | 3 µg/mL (≈ 5.8 µM) | 24 µg/mL (≈ 46.4 µM) | 3 µg/mL (≈ 5.8 µM) | 16 µg/mL (≈ 30.9 µM) | 16 µg/mL (≈ 30.9 µM) | 4 µg/mL (≈ 7.73 µM) | 0.38 µg/mL (≈ 0.734 µM) | 24 µg/mL (≈ 46.4 µM) | 16 µg/mL (≈ 30.9 µM) | 12 µg/mL (≈ 23.2 µM) | MIC [21]: 12 µg/mL (≈ 23.2 µM); MIC [22]: 4 µg/mL (≈ 7.73 µM); MIC [23]: 24 µg/mL (≈ 46.4 µM); MIC [24]: 12 µg/mL (≈ 23.2 µM)
